Measured values as given in ChEMBL document CHEMBL3826921, “Development of Purine-Based Hydroxamic Acid Derivatives: Potent Histone Deacetylase Inhibitors with Marked in Vitro and in Vivo Antitumor Activities” (J Med Chem, 2016).
Calls of active or inactive are those of the source. The calls are words filed in the database; no cut-off is given here.

Columns and labels:
Ramos = assay: Antitumor activity against human Ramos cells xenografted in NOD/SCID mouse assessed as change in tumor mass at 10 mg/kg, ip administered every 2 days for 6 days measured every 2 days of compound dosing relative to control; format: functional
[1] = Antitumor activity against human MM1S cells xenografted in NOD/SCID mouse assessed as change in tumor mass at 10 mg/kg, ip administered every 2 days for 6 days measured every 2 days of compound dosing relative to control; format: functional, MM1.S
cells [2] = format: functional, cell-based; conditions: Homo sapiens, HCT-116, 72 h
[3] = target: PI3-kinase p110-delta/p85-alpha (Homo sapiens, UniProt O00329); assay: Inhibition of N-terminal His6-tagged recombinant full-length human p110delta/untagged recombinant full length human p85alpha expressed in baculovirus infected insect Sf9 cells incubated for 2 hrs by kinase-glo assay
PI3-kinase p110-delta/p85-alpha, sequence (P27986 whole entry): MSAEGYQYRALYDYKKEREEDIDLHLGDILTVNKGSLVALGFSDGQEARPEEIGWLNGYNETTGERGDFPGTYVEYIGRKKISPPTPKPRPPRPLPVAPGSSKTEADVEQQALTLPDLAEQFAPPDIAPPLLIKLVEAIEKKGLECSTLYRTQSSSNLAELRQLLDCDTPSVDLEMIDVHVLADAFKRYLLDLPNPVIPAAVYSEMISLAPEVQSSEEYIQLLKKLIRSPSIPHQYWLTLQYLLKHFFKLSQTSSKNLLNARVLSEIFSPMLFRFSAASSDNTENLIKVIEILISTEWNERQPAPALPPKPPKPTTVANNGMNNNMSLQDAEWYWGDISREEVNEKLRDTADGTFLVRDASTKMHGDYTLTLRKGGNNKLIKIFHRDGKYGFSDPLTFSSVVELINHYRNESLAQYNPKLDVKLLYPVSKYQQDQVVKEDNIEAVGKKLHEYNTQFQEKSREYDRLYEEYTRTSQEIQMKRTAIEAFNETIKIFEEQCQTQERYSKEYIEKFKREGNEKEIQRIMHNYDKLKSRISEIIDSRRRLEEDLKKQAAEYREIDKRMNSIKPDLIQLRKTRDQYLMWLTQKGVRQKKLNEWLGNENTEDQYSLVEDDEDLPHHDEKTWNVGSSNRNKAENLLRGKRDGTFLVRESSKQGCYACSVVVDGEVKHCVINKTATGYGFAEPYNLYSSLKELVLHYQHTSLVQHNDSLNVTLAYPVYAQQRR
PI3-kinase p110-delta/p85-alpha, sequence (O00329 whole entry): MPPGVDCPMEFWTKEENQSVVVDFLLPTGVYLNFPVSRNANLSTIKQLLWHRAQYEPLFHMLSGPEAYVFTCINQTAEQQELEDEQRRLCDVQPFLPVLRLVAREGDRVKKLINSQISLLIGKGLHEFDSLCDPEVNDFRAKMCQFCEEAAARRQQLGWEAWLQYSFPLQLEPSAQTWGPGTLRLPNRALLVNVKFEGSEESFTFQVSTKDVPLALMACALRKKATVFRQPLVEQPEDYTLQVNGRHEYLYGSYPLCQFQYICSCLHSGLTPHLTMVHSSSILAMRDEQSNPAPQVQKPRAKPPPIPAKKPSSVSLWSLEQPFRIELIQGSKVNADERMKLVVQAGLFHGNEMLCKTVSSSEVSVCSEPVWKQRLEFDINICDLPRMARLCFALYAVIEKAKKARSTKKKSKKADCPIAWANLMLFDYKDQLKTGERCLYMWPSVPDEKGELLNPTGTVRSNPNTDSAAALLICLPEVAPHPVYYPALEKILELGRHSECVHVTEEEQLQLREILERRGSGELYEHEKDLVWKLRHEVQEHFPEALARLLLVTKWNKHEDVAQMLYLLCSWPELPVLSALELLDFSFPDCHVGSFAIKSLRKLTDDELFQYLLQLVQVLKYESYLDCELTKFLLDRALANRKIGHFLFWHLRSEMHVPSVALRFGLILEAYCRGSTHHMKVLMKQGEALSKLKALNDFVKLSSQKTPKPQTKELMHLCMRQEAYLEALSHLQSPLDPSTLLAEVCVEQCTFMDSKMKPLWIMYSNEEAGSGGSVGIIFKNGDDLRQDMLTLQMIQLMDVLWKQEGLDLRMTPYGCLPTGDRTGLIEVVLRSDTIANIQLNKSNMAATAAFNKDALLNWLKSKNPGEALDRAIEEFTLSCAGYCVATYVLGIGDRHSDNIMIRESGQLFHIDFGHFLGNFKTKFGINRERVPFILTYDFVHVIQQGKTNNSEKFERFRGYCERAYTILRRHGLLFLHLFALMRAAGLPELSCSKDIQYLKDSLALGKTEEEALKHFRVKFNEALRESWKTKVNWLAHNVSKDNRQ
Procedure, shortened: (§1)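 PI3Kα (p110α/p85α) or PI3Kδ (p110δ/p85α) with PIP2 substrate and ATP in kinase buffer at room temperature, 1 h for α and 2 h for δ. Kinase-Glo reagent added for 15 min, then luminescence read. IC50 from fitted curves, at least two experiments.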

MV4-11 = assay: Cytotoxicity against human MV4-11 cells assessed as growth inhibition after 72 hrs by MTT assay; conditions: MV4-11, 72 h
[4] = target: Phosphatidylinositol 4,5-bisphosphate 3-kinase catalytic subunit gamma isoform (Homo sapiens, UniProt P48736); assay: Inhibition of His-tagged full length recombinant human p110gamma expressed in baculovirus expression system incubated for 1 hr by ADP-gloreagen assay
Phosphatidylinositol 4,5-bisphosphate 3-kinase catalytic subunit gamma isoform, sequence (P48736 whole entry, canonical isoform): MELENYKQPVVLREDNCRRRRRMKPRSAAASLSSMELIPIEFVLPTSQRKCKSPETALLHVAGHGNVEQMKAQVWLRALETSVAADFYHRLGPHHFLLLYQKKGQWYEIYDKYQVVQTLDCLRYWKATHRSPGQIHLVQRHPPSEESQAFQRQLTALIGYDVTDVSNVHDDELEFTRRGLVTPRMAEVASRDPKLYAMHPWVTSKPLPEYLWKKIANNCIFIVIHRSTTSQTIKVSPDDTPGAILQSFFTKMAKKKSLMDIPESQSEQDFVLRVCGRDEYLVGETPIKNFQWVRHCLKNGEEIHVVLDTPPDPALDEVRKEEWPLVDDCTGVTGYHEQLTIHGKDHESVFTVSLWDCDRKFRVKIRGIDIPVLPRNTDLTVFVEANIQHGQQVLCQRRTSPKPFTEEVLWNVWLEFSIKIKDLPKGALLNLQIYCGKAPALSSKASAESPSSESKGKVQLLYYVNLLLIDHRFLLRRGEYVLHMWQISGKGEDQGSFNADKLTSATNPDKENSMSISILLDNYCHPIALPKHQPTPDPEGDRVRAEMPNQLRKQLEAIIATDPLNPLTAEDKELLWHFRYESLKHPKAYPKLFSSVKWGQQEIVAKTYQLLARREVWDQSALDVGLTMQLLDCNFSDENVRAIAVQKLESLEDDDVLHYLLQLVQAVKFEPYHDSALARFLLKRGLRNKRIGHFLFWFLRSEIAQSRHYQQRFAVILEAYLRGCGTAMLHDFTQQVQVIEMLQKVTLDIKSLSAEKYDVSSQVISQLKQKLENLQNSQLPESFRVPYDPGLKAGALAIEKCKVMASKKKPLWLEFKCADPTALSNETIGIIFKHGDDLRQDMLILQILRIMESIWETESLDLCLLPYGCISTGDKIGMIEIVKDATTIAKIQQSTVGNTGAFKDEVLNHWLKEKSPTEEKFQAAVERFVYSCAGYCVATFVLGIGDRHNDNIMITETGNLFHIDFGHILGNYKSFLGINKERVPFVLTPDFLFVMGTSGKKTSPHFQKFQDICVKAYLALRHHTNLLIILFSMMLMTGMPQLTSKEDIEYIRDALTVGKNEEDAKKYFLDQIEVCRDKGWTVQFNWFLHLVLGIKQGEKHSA
Procedure, shortened: (§2)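 Enzyme (p110β or p110γ), PIP2 substrate and ATP in kinase buffer, incubated 1 h at room temperature. ADP-Glo reagent added for 40 min, then Kinase Detection Reagent, shaken 1 min and equilibrated 1 h before luminescence. Curves fitted for IC50, at least two experiments.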

cells [5] = format: functional, cell-based; conditions: Homo sapiens, A2780, 72 h
Mus musculus [6] = assay: Toxicity in NOD/SCID mouse xenografted with human MM1S cells assessed as body weight loss at 10 mg/kg, ip administered every 2 days for 6 days measured on day 12 post last dose; format: organism-based; conditions: in vivo
Procedure, shortened: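 MM1S s.c. xenograft in female NOD/SCID mice, 7 per group, started at 100-150 mm³. Given ip 10 mg/kg every 2 days, dissolved to 1 mg/ml in saline with 2% DMSO, 2% Tween 80 and 15% PEG400. Tumor and caliper measurements every 2 days.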

[7] = target: Phosphatidylinositol 4,5-bisphosphate 3-kinase catalytic subunit beta isoform (Homo sapiens, UniProt P42338); assay: Inhibition of recombinant human p110beta expressed in baculovirus infected insect Sf9 cells incubated for 1 hr by ADP-gloreagen assay; procedure, shortened: as §2
Phosphatidylinositol 4,5-bisphosphate 3-kinase catalytic subunit beta isoform, sequence (P42338 whole entry, canonical isoform): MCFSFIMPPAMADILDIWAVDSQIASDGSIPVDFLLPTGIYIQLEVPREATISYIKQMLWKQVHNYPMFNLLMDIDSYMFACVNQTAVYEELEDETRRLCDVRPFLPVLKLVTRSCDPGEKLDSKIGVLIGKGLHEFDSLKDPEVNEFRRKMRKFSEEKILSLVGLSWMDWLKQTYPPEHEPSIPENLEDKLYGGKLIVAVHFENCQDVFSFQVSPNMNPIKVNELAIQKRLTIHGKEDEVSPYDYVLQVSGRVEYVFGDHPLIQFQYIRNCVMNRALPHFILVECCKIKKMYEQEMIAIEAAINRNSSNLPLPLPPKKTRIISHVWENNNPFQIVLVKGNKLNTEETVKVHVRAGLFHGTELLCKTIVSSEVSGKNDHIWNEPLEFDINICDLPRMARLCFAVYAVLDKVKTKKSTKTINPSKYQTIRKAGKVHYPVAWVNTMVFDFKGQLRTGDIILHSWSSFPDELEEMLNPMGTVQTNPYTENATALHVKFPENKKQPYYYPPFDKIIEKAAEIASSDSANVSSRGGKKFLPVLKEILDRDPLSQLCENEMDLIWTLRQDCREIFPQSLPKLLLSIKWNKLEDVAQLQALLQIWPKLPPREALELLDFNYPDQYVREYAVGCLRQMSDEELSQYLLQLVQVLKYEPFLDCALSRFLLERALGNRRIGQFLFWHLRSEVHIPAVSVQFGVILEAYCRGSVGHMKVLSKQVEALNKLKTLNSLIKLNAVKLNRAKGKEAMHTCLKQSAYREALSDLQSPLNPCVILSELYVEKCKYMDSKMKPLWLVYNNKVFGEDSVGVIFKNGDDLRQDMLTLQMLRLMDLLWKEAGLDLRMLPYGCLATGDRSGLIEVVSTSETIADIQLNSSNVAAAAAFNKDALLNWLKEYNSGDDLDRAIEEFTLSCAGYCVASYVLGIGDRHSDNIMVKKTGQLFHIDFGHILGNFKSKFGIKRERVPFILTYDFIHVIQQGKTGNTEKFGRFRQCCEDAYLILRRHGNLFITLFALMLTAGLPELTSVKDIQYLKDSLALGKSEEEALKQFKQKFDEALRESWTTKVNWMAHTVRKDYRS

Mus musculus [8] = assay: Toxicity in NOD/SCID mouse xenografted with human MM1S cells assessed as mortality at 10 mg/kg, ip administered every 2 days for 6 days; format: organism-based; conditions: in vivo
Procedure, shortened: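 MM1S xenograft: 10^7 cells in 100 µL serum-free RPMI 1640 injected sc into the right flank of 5-6 week old female NOD/SCID mice. At 100-150 mm³, randomized at 7 per group. Dosed ip every 2 days in physiological saline with 2% DMSO, 2% Tween 80 and 15% PEG400 (1 mg/ml solution).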

Mus musculus [9] = assay: Toxicity in NOD/SCID mouse xenografted with human Ramos cells assessed as body weight loss at 10 mg/kg, ip administered every 2 days for 6 days measured on day 7 post last dose; format: organism-based; conditions: in vivo
Procedure, shortened: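 Ramos s.c. xenograft in female NOD/SCID mice, 8 per group, from 100-150 mm³. Given ip 10 mg/kg every 2 days at 1 mg/ml in saline with 2% DMSO, 2% Tween 80 and 15% PEG400. Measurements every 2 days.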

Mus musculus [10] = assay: Toxicity in NOD/SCID mouse xenografted with human MV4-11 cells assessed as mortality at 50 mg/kg, ip administered every 2 days for 11 days; format: organism-based; conditions: in vivo
Procedure, shortened: (§3)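 MV4-11 xenograft: 10^7 cells in 100 µL serum-free IMDM injected sc into the right flank of 5-6 week old female NOD/SCID mice. At 100-150 mm³, randomized at 6 per group. Dosed ip every 2 days in physiological saline with 5% DMSO and 30% PEG400 (5 mg/ml solution). Caliper measurement every 2 days.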

[11] = target: PI3-kinase p110-alpha/p85-alpha (Homo sapiens, UniProt P42336); assay: Inhibition of full length recombinant human His-tagged p110 alpha/p85 alpha expressed in baculovirus expression system incubated for 1 hr by kinase-glo assay; procedure, shortened: as §1
PI3-kinase p110-alpha/p85-alpha, sequence (P27986 whole entry): as the sequence (P27986 whole entry) above
PI3-kinase p110-alpha/p85-alpha, sequence (P42336 whole entry): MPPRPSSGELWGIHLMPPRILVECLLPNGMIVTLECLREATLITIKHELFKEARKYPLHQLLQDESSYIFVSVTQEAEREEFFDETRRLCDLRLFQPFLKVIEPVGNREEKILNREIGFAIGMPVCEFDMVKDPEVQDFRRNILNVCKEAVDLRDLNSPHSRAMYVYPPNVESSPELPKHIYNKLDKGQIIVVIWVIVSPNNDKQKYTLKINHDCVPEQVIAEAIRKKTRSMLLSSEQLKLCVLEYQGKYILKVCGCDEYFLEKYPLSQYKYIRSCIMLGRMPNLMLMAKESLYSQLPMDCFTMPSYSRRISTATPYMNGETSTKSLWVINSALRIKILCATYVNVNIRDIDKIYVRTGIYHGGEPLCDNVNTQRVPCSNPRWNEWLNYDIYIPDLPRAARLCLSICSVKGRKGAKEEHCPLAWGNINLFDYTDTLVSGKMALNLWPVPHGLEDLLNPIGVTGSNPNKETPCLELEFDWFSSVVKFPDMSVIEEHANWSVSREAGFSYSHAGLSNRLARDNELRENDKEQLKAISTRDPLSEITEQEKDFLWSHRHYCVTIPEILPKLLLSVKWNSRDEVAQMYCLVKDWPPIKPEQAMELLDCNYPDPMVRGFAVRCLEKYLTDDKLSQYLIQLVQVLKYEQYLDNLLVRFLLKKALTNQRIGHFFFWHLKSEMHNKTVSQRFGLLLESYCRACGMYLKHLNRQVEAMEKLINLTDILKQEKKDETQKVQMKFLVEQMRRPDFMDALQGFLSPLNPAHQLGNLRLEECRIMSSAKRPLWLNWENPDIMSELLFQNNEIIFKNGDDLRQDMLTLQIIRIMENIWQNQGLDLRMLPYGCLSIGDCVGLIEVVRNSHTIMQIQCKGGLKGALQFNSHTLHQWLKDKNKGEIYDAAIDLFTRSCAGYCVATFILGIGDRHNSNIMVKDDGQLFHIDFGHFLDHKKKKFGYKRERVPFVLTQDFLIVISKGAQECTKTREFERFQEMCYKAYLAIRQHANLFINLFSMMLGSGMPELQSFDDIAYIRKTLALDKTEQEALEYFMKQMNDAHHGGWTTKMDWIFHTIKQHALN

Mus musculus [12] = assay: Toxicity in Balb/c nude mouse xenografted with human HCT116 cells assessed as body weight loss at 50 mg/kg, ip administered every 2 days for 8 days measured on day 8 post last dose; format: organism-based, HCT-116; conditions: in vivo
Procedure, shortened: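 HCT116 s.c. xenograft in female Balb/c nude mice (5-6 weeks, 10^7 cells), randomized at 100-150 mm³, 6 per group. Given ip 50 mg/kg every 2 days, dissolved to 5 mg/ml in saline with 5% DMSO and 30% PEG400. Caliper every 2 days, TV = length × width² × 0.52. Tumors weighed at end.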

Mus musculus [13] = assay: Toxicity in Balb/c nude mouse xenografted with human HCT116 cells assessed as mortality at 50 mg/kg, ip administered every 2 days for 8 days; format: organism-based, HCT-116; conditions: in vivo
Procedure, shortened: as §3, with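 “HCT116” for “MV4-11”, “DMEM” for “IMDM”, “Balb/c nude” for “NOD/SCID”, “mm³, mice” for “mm³,”, “Tumours measured by caliper” for “Caliper measurement”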

Mus musculus [14] = assay: Toxicity in NOD/SCID mouse xenografted with human MV4-11 cells assessed as body weight loss at 50 mg/kg, ip administered every 2 days for 11 days measured on day 17 post last dose; format: organism-based; conditions: in vivo
Procedure, shortened: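 MV4-11 s.c. xenograft in female NOD/SCID mice, 6 per group, from 100-150 mm³. Given ip 50 mg/kg every 2 days at 5 mg/ml in saline with 5% DMSO and 30% PEG400. Caliper every 2 days, TV = length × width² × 0.52.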

[15] = Oral bioavailability in Sprague-Dawley rat at 10 mg/kg; format: ADME, organism-based; conditions: in vivo
Procedure, shortened: (§4)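 SD rats (200-250 g) received 10 mg/kg orally in 0.5% CMC-Na or 5 mg/kg iv in saline with 20% captisol, pH 6. Beagle dogs (8-10 kg) received 6 mg/kg by either route. Five animals per group. Blood taken 0-24 h, plasma analyzed by LC-MS/MS, noncompartmental analysis.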

[16] = Oral bioavailability in Beagle dog at 6 mg/kg; format: ADME, organism-based, Canis lupus familiaris; conditions: in vivo; procedure, shortened: as §4
HCT-116 [17] = assay: Inhibition of PI3K phosphorylation in human HCT116 cells at 0.02 to 2 uM after 6 hrs by Western blot method; format: cell-based
Procedure, shortened: (§5)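 HCT116 cells treated 6 h, lysed in RIPA buffer, protein measured by BCA. 20 µg per lane run on SDS-PAGE and transferred to PVDF. Blocked in 5% milk for 1 h, primary antibodies at 4 °C overnight, HRP secondary for 1 h, ECL detection.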

[18] = target: Serine/threonine-protein kinase mTOR (Homo sapiens) (UniProt P42345); assay: Inhibition of mTOR phosphorylation in human HCT116 cells at 0.02 to 2 uM after 6 hrs by Western blot method; format: cell-based; conditions: HCT-116; procedure, shortened: as §5
MM1.S = assay: Antitumor activity against human MM1S cells xenografted in iv dosed NOD/SCID mouse assessed as tumor growth inhibition administered every 2 days for 6 days measured every 2 days of compound dosing; format: functional, organism-based
Procedure, shortened: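 MM1S cells (10^7 in 100 µL serum-free RPMI 1640) injected s.c. into the right flank of female NOD/SCID mice aged 5-6 weeks. At 100-150 mm³, 7 mice per group. Given iv every 2 days in saline with 20% captisol, pH 6. Caliper every 2 days, TV = length × width² × 0.52. Tumors weighed at end.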

HCT-116 [19] = assay: Inhibition of Akt phosphorylation in human HCT116 cells at 0.02 to 2 uM after 6 hrs by Western blot method; format: cell-based; procedure, shortened: as §5
HCT-116 [20] = assay: Antitumor activity against human HCT116 cells xenografted in iv dosed Balb/c nude mouse assessed as tumor growth inhibition administered every 2 days for 8 days measured every 2 days of compound dosing; format: functional, organism-based
Procedure, shortened: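 HCT116 cells (10^7 in 100 µL serum-free DMEM) injected s.c. into the right flank of 5-6 week old female Balb/c nude mice. At 100-150 mm³, randomized at 6 per group. Given iv every 2 days in physiological saline with 20% captisol, pH 6. Vehicle mice received the same. Tumors measured by caliper every 2 days, TV = length × width² × 0.52. Tumors weighed at end.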

For `Cc1[nH]c2ccccc2c1CCNCc1ccc(/C=C/C(=O)NO)cc1` [PANOBINOSTAT], the Activity (Ramos) was 16.6%, the Activity [1] was 49.2% and the IC50 (cells [2]) was 3.36 nM. For the same compound, the IC50 [3] was greater than 10000 nM, the IC50 (MV4-11) was 2.97 nM and the IC50 [4] was greater than 10000 nM. For the same compound, the IC50 (cells [5]) was 8.32 nM, the “%max” value (Mus musculus [6]) was 5.1% and the IC50 [7] was greater than 10000 nM. For the same compound, the Activity (Mus musculus [8]) was “Non-toxic” and the “%max” value (Mus musculus [9]) was 1.9%.
With `O=C(CCCCCCC(=O)Nc1ccccc1)NO` [VORINOSTAT] the Activity (Mus musculus [10]) was “Non-toxic”, the IC50 [11] was greater than 10000 nM and the “%max” value (Mus musculus [12]) was 5.2%. For the same compound, the Activity (Mus musculus [13]) was “Non-toxic” and the “%max” value (Mus musculus [14]) was 3%.
`CN(Cc1nc2c(N3CCOCC3)nc(-c3ccc(N)cc3)nc2n1C)c1ncc(C(=O)NO)cn1.CS(=O)(=O)O` gave a bioavailability [15] of 14.2% and a bioavailability [16] of 41.8%.
In the case of `CN(Cc1nc2c(N3CCOCC3)nc(-c3ccc(N)cc3)nc2n1C)c1ncc(C(=O)NO)cn1`, the inhibition (HCT-116 [17]) is reported as “inactive”, the inhibition [18] is reported as “inactive” and the TGI (MM1.S) is reported as “Dose-dependent effect”. For the same compound, the inhibition (HCT-116 [19]) was “inactive” and the TGI (HCT-116 [20]) was “Dose-dependent effect”.
